According to ChEMBL document CHEMBL1147175, “Synthesis of dioxane-based antiviral agents and evaluation of their biological activities as inhibitors of Sindbis virus replication” (Bioorg Med Chem, 2007):
The source made the active and inactive calls. No cut-off for these calls is given here.

How the values were obtained:
[1] = Cytotoxicity against BHK cells by XTT assay; format: cell-based, Mesocricetus auratus; conditions: hamster
Outline: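 Uninfected BHK cells were treated with a range of compound concentrations. Viability was read with an XTT colorimetric kit, where mitochondrial dehydrogenases form a coloured product read at 450 nm.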

Sindbis virus [2] = assay: Antiviral activity against Sindbis virus replication in BHK cells after 12 hrs by luciferase assay; format: functional, organism-based
Outline: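 BHK cells grown to confluency were infected with luciferase-reporter Sindbis virus (SIN-IRES-Luc) at MOI below 1. Medium containing compound below cytotoxic concentrations was then added, and cells were incubated 12 h at 37 °C. Luciferase was measured in cell extracts by luminometer. EC50 is the concentration giving a 50% reduction in virus production.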

Sindbis virus [3] = assay: Antiviral activity against Sindbis virus replication in BHK cells at 10^-3 mM after 12 hrs by luciferase assay
Sindbis virus [4] = assay: Antiviral activity against Sindbis virus replication in BHK cells after 12 hrs by luciferase assay
[5] = Therapeutic index, ratio of EC50 for Sindbis virus to CC50 for BHK cells; format: cell-based; conditions: hamster, read-out: TI
Outline: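 Therapeutic index was calculated as the […] (XTT viability of uninfected BHK cells).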

[6] = in the assay text read “luciferase assay” for “XTT assay”

SMILES | CC50 [1] | EC50 (Sindbis virus [2]; [6]) | Activity (Sindbis virus [3]) | other results
OC[C@H]1COCCO1 | > 5000 µM | 1500 µM | – | –
CC(O)[C@H]1COCCO1 (stereo not given in full) | 1000 µM | 99 µM | – | –
OCC[C@@H]1COCCO1 | > 1000 µM | 1400 µM | – | –
C1CSC(C[C@H]2COCCO2)SC1 | > 1000 µM | 1000 µM | – | –
C(C[C@@H]1COCCO1)C[C@H]1COCCO1 (mixture of isomers) | > 1000 µM | – | inactive | –
OC(C[C@@H]1COCCO1)C[C@@H]1COCCO1 | > 1000 µM | 670 µM | – | –
OCCC[C@@H]1COCCO1 | > 1000 µM | – | inactive | –
COc1ccc(CCN(C)CCC[C@](C#N)(c2ccc(OC)c(OC)c2)C(C)C)cc1OC | – | 1300 µM | – | –
C1CSC(CC[C@@H]2COCCO2)SC1 | > 1000 µM | – | inactive | –
C(CC[C@@H]1COCCO1)C[C@@H]1COCCO1 | > 1000 µM | 1500 µM | – | –
C(C[C@H]1COCCO1)C[C@H]1COCCO1 | > 1000 µM | – | inactive | –
C1CSC(C[C@H]2COCCO2)(C[C@H]2COCCO2)SC1 | > 1000 µM | – | inactive | –
OCC[C@H]1COCCO1 | > 1000 µM | – | inactive | –
O=C(CC[C@@H]1COCCO1)C[C@@H]1COCCO1 | > 1000 µM | – | inactive | –
CON=C(C[C@@H]1COCCO1)C[C@@H]1COCCO1 | > 1000 µM | – | inactive | –
O=CC[C@H]1COCCO1 | > 5000 µM | – | – | EC50 (Sindbis virus [2]): 460 µM
ClCCOC[C@@H]1CO1 | > 5000 µM | – | – | EC50 (Sindbis virus [4]): 1000 µM
OC[C@@H]1COCCO1 | > 1000 µM | 3.4 µM | – | selectivity ratio [5]: > 294
C(CC[C@@H]1COCCO1)CC[C@@H]1COCCO1 | > 1000 µM | 1500 µM | – | –
O=C(CCC[C@@H]1COCCO1)C[C@@H]1COCCO1 | – | – | inactive | –
C1CSC(CC[C@@H]2COCCO2)(C[C@@H]2COCCO2)SC1 | > 1000 µM | – | inactive | –
c1ccc(CCCC[C@@H]2COCCO2)cc1 | > 1000 µM | – | inactive | –
OC(CC[C@@H]1COCCO1)C[C@@H]1COCCO1 (stereo not given in full) | > 1000 µM | – | inactive | –
ON=C(C[C@@H]1COCCO1)C[C@@H]1COCCO1 | > 1000 µM | – | inactive | –
O=C(C[C@@H]1COCCO1)C[C@@H]1COCCO1 | > 1000 µM | – | inactive | –
ClCCOC[C@H]1CO1 | > 1000 µM | 1000 µM | – | –
C(C[C@@H]1COCCO1)C[C@@H]1COCCO1 | > 1000 µM | 14 µM | – | selectivity ratio [5]: > 71
ICC[C@@H]1COCCO1 | > 1000 µM | 250 µM | – | –
C1CSC(C[C@H]2COCCO2)(C[C@@H]2COCCO2)SC1 | > 1000 µM | 29 µM | – | –
CN(C)CCCN1c2ccccc2Sc2ccc(Cl)cc21 [CHLORPROMAZINE] | 100 µM | 8.2 µM | – | –
